ChEMBL document CHEMBL1121437, “Structure--antitubulin activity relationship in steganacin congeners and analogues. Inhibition of tubulin polymerization in vitro by (+/-)-isodeoxypodophyllotoxin” (J Med Chem, 1980)

Legend:
Tubulin (Sus scrofa) = Tubulin (Sus scrofa) (UniProt P02554+P02550); experiment: (§1) Tested for the inhibition of polymerization rate of tubulin microtubule assembly.; type: functional
Outline: (§2)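 Porcine brain tubulin (three cycles, ca. 1 mg/mL, 15% MAPs) in 0.1 M MES, 0.5 mM MgCl2, 1 mM EGTA, 1 mM GTP, pH 6.6. Compound (from 10^-2 M DMSO stock) preincubated with tubulin 1 h at 37 °C, cooled to 4 °C for 30 min, then warmed to 37 °C. Turbidity followed at 350 nm. I50 = concentration halving maximum polymerization rate.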

Tubulin [1] = molecular target: T1, Tubulin (Sus scrofa, UniProt P02554+P02550); experiment: as §1; type: functional; outline: as §2
Tubulin [2] = molecular target: T1, Tubulin; experiment: Binding affinity against tubulin using [3H]colchicine as radioligand; type: protein assay
Tubulin [3] = molecular target: T1, Tubulin; experiment: Binding affinity against tubulin usingf [3H]-colchicine as radioligand; type: protein assay

Chain of Tubulin (Sus scrofa) (P02550 whole entry, looked up): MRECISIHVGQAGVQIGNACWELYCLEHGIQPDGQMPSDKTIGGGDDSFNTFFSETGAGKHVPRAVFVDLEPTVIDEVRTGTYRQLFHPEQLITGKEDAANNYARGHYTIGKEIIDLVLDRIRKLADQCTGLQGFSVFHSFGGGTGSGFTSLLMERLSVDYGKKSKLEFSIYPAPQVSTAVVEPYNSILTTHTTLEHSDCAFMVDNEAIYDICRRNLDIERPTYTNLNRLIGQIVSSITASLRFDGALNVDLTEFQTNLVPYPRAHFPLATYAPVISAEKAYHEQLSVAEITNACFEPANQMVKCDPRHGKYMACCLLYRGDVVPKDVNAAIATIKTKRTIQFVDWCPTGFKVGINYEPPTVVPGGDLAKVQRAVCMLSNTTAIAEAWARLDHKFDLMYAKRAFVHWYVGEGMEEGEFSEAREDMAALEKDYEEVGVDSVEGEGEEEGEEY
Chain of Tubulin (Sus scrofa) (P02554 whole entry, looked up): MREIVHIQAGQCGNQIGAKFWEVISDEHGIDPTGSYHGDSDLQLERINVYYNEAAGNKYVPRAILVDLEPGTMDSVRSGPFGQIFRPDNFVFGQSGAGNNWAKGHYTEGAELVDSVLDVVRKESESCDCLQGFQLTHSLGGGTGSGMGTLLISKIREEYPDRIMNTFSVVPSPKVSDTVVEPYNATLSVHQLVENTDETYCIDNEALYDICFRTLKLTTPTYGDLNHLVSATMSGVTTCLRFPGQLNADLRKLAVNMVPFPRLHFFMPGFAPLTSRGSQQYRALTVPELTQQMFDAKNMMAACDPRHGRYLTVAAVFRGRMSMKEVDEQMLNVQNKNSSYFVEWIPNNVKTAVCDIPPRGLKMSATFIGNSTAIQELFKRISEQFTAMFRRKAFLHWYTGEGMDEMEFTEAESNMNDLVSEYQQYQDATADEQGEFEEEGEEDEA

SMILES	I50 (Tubulin [1])	Ki (Tubulin [3])	I20 (Tubulin (Sus scrofa))	Ki (Tubulin [2])	I30 (Tubulin (Sus scrofa))
COc1cc2c(c(OC)c1OC)-c1cc3c(cc1C[C@@H]1COC(=O)[C@H]1C2)OCO3	60 µM	–	70 µM	100 µM	–
COc1cc2c(c(OC)c1OC)-c1cc3c(cc1C[C@@H]1COC(=O)[C@@H]1C2)OCO3	5 µM	–	–	32 µM	700 µM
COc1cc(CC2CCOC2=O)c(-c2cc3c(cc2CO)OCO3)c(OC)c1OC (stereo not drawn)	–	–	–	185 µM	–
COc1cc([C@@H]2c3cc4c(cc3CC3COC(=O)[C@@H]32)OCO4)cc(OC)c1OC (mixture of isomers)	2.1 µM	–	–	201 µM	–
COc1cc2c(c(OC)c1OC)-c1cc3c(cc1C(=O)[C@@H]1COC(=O)[C@H]1C2)OCO3 (stereo in doubt; 5)	125 µM	–	–	178 µM	–
COc1cc2c(c(OC)c1OC)-c1cc3c(cc1[C@@H](OC(C)=O)C1COC(=O)[C@H]1C2)OCO3 (stereo partly drawn) [STEGANACIN]	3.5 µM	–	–	10.5 µM	–

More lines, main results first:

I50 (Tubulin [1])	Ki (Tubulin [3])	SMILES	I20 (Tubulin (Sus scrofa))	Ki (Tubulin [2])	I30 (Tubulin (Sus scrofa))
110 µM	[…]	COc1cc2c(c(OC)c1OC)-c1cc3c(cc1C(=O)[C@@H]1COC(=O)[C@H]1C2)OCO3 (stereo in doubt; 9)	–	–	–
450 µM	–	COc1cc2c(c(OC)c1OC)-c1cc3c(cc1C(=O)[C@@H]1COC(=O)[C@H]1C2)OCO3 (stereo in doubt; 12)	–	–	–
375 µM	–	COc1cc2c(c(OC)c1OC)-c1cc3c(cc1C(=O)[C@@H]1COC(=O)[C@H]1C2)OCO3 (stereo in doubt; 13)	–	–	–
162 µM	–	COc1cc2c(c(OC)c1OC)-c1cc3c(cc1C(=O)[C@@H]1COC(=O)[C@H]1C2)OCO3 (stereo in doubt; 17)	–	–	–
